Compounds with a hit are over-represented: about 1.3% of the library has one in this group of screens.
RAD52 inh – RAD52 (human) annealing inhibition | recombinant RAD52 DNA annealing, FRET fluorescence | inhibition, % at 18.7 µM | actives 0.46% (n = 360,000) | AID 651710;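 active = every replicate showing at least 50% inhibition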
MLL AF4-AF9 inh – inhibitors of human MLL-AF4/AF9 interaction; AlphaScreen, biotin-AF4 peptide binding to FLAG-AF9; actives 0.47% (n = 350,000); AID 651704; P42568; inhibition, % at 10 µM;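 active = every replicate reaching a set inhibition limit, whatever the replicate mean, cut at about 25% in these data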
RAD54 inh – blocks human RAD54 Holliday junction branch migration | FAM/BHQ fluorescence | Q92698 | AID 602329 | actives 0.14% (n = 360,000) | inhibition, % at 10.4 µM;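 active = mean normalized replicate activity at least 40 and at least half of replicates scoring 40 or more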;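 note: inhibitors cause a drop in the FAM fluorescence signal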
S100A4 inh HTS – inhibitors of human S100A4 binding to myosin IIA peptide | inhibition, % at 10.7 µM | S100A4/TAMRA-MyoIIA peptide fluorescence polarization | actives 0.14% (n = 360,000);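 active = mean inhibition of at least 70% across replicates, with every replicate also reaching that level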
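Test system – S100A4 monomer (human) · Compound – single-point compound testing · Schedule – 5 min incubation before reading · Probe or stimulus – TAMRA-labelled myosin IIA heavy-chain peptide probe, 5 nM · Benchmarks – neutral control DMSO, positive control TFP · Medium – Calcium-containing HEPES buffer, pH 7.2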
INS-1E GSIS act – primary screen for activators of insulin secretion dependent on glucose, INS-1E cells, GLuc reporter luminescence; activation, % at 16.6 µM; actives 0.61% (n = 370,000); INS-1E GLuc reporter insulin secretion, 2-3 h;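 active = lowest replicate activation of at least 40%, so every replicate reaches that level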
Hits are given with their value; n = inactive; x = no result given; + = active, no number; ! = not active in a repeat.

SMILES | RAD52 inh | MLL AF4-AF9 inh | RAD54 inh | S100A4 inh HTS | INS-1E GSIS act
O=C(CS(=O)(=O)c1cn(CC(=O)N2CCOCC2)c2ccccc12)Nc1ccccc1 | n | n | x | n | 40.2
Cc1noc(C)c1NC(=O)N(C)C[C@H]1Oc2c(NC(=O)NC(C)C)cccc2C(=O)N([C@H](C)CO)C[C@H]1C | n | n | n | n | n
Cc1ccc(S(=O)(=O)N[C@H]2CC[C@@H](CCNS(=O)(=O)Cc3ccccc3)O[C@@H]2CO)cc1 | n | n | n | n | n
C[C@@H]1CN([C@@H](C)CO)C(=O)c2cc(/C=C/c3ccccc3)cnc2O[C@@H]1CN(C)Cc1ccccc1F | n | n | n | n | n
COc1ccc(OC)c(/C=N/n2c(C)nc3ccccc3c2=O)c1 | n | x | n | n | n
COC(=O)CN(c1cccc(C)c1)S(=O)(=O)c1ccccc1 | n | n | n | n | 46
O=C1N(c2ccccc2)c2ccccc2[C@]12C[C@H](O)CO2 | n | n | x | n | 55
O=C(C[C@H]1C=C[C@@H](NC(=O)c2ccc3c(c2)OCO3)[C@@H](CO)O1)NCc1ccc(Oc2ccccc2)cc1 | n | n | x | n | n
COCCNC(=O)C[C@H]1C[C@@H]2c3cc(NS(=O)(=O)c4ccc(F)cc4)ccc3O[C@@H]2[C@H](CO)O1 | x | x | n | x | n
CO[C@H]1CN(C)C(=O)c2cc(NC(=O)C3CC3)ccc2OC[C@@H](C)N(Cc2cncnc2)C[C@H]1C | n | n | n | n | n
CC(C)NC(=O)N(C)C[C@@H]1Oc2ccc(NC(=O)NC3CCCCC3)cc2C(=O)N([C@@H](C)CO)C[C@H]1C | n | n | n | n | n
CC1(C(=O)NS(=O)(=O)c2ccc(Cl)s2)CCN1C(=O)C1(c2ccc(Cl)cc2)CC1 (centres undefined) | n | n | n | n | x
CC(NC(=O)C1CCCN1S(=O)(=O)c1ccc2c(c1)n(C)c(=O)c(=O)n2C)c1ccccc1 (centres undefined) | n | n | n | n | 54
COc1ccc(C#Cc2ccc3c(c2)[C@@H]2[C@@H](CCN2C(=O)c2ccncc2)[C@@H](CO)N3C)cc1 | 62 | n | n | n | n
O=C(C[C@@H]1CC[C@@H]2[C@H](COC[C@H](O)CN2C(=O)c2ccccc2)O1)N1CCc2ccccc2C1 | n | n | n | n | n
C[C@@H]1CN([C@H](C)CO)C(=O)c2cc(NC(=O)Nc3cccc4ccccc34)ccc2O[C@@H]1CN(C)Cc1ccncc1 | n | n | n | n | n
CC(=O)c1ccc2c(c1)N(Cc1ccccc1)C(=O)C(C)S2 (centres undefined) | n | n | n | n | 50
COc1ccc(-c2cc(C)no2)cc1S(=O)(=O)NCCc1ccco1 | n | 26 | n | n | n
C=CCn1c(SCC(=O)N2CCCC2)nc2c([nH]c3ccccc32)c1=O | n | n | n | n | n
Cc1ccc(S(=O)(=O)Nc2ccc3c(c2)C(=O)N([C@@H](C)CO)C[C@H](C)[C@@H](CN(C)Cc2ccc4c(c2)OCO4)OCCCC[C@@H](C)O3)cc1 | n | n | n | n | n
Cc1ccccc1-n1c(=O)n(Cc2ccccc2)c(=O)c2[nH]cnc21 | n | n | x | n | x
CC1C=NC(S(=O)(=O)N2CC[C@H]3[C@@H](CO)N(C)c4ccc(-c5ccc(F)cc5)cc4[C@H]32)=N1 (some centres undefined) | x | x | n | x | n
COc1ccc(/C=C/C(=O)Nc2ccccc2C(=O)NCC(c2ccc(OC)cc2)N(C)C)cc1 (centres undefined) | n | 26 | n | n | n
COCC(=O)N1C[C@@H](C)[C@@H](OC)CN(C)C(=O)c2ccc(NC(=O)c3ccc(F)cc3)cc2OC[C@@H]1C | n | n | n | n | n
CCN(C[C@@H]1[C@@H](c2ccccc2)[C@@H](CO)N1S(C)(=O)=O)C(=O)C1CC1 | n | n | n | n | n
SMILES | RAD52 inh | MLL AF4-AF9 inh | RAD54 inh | S100A4 inh HTS | INS-1E GSIS act
COc1cccc(-c2ccc3c(c2)[C@@H]2[C@@H](CCN2C(=O)Nc2ccccc2OC)[C@@H](CO)N3C)c1 | 60 | n | n | n | n
CN(C)/C=N/c1c(C#N)cnn1-c1ncnc2sc(-c3ccccc3)cc12 | n | x | n | n | 74
COc1ccc(S(=O)(=O)N2CC[C@H]3[C@H](CO)Nc4ccc(-c5cccc(C#N)c5)cc4[C@H]32)cc1 | n | n | n | n | n
COc1ccc(N=C2S/C(=C\c3ccc(OCC(=O)O)cc3)C(=O)N2CCc2c[nH]c3ccccc23)cc1 | n | 35.3 | x | n | n
Cc1cc(Nc2ccc(Cl)cc2)nc(NCc2ccccc2)n1 | x | x | n | x | 300
COc1ccc(CNCCC(c2ccccc2)c2ccc3c(c2)OCO3)cc1 (centres undefined) | n | 25 | n | n | n
CN1CCN(c2ccccc2NC(=O)c2ccc(N3CCCCC3)c([N+](=O)[O-])c2)CC1 | n | 27 | n | n | n
CO[C@H]1CN(C)C(=O)c2cc(NC(=O)NC(C)C)ccc2OC[C@@H](C)N(CCC(F)(F)F)C[C@H]1C | x | x | n | x | n
COc1ccc(Nc2nc(N3CCCC3)nc3ccccc23)c(OC)c1 | x | x | 100 | x | n
CCCCCCCCCCOC(=O)Cn1c(COc2ccc(OC)cc2)[n+](C)c2ccccc21 | x | x | 58! | x | x
COc1ccc2c3c([nH]c2c1)[C@@H](CO)N(C(=O)CN(C)C)CC31CN(Cc2ccccc2)C1 | 60.4 | n | x | n | n
CO[C@@H]1CN(C)C(=O)c2ccc(NC(=O)C3CCC3)cc2OC[C@H](C)N(Cc2nccs2)C[C@@H]1C | n | n | n | n | n
CN1CCCCN2[C@H](C1)[C@@H](c1ccc(C#Cc3ccccc3F)cc1)[C@@H]2CO | 65 | n | n | n | n
CN1OC[C@@H]2CN(Cc3ccc4c(c3)OCO4)[C@H](c3ccc(N4CCCCC4)cc3)C[C@@H]21 | n | 33 | n | n | n
CN(Cc1ccccc1)C(=S)NC(=O)c1ccc(-c2ccccc2)cc1 | x | x | n | x | 40
Cc1cc(Nc2ccccc2)nc(NCc2ccccc2)n1 | n | n | x | n | n
C=CCNc1sc(C(=O)C2CC2)c(N)c1C#N | x | x | n | x | 64.7
CN(C)CC(=O)N[C@H]1C[C@@H]2O[C@H](CO)CC[C@@H]2O[C@@H]1CCc1ccc(C#Cc2ccccc2)cc1 | 60 | n | x | n | x
Cc1cccc(Nc2nc(-c3ccc(O)c(O)c3)cs2)n1 | n | 26 | n | n | n
Cc1ccnc(Nc2nc(-c3ccc(O)c(O)c3)cs2)c1 | n | 41 | n | n | n
Fc1cccc(-c2ccc(C3[C@@H]4CN(Cc5cccnc5)C[C@H]3N4)cc2)c1 (some centres undefined) | 55! | n | x | n | n
O=C(Nc1ccc2c(c1)[C@H]1C[C@@H](CC(=O)N3CCc4ccccc4C3)O[C@@H](CO)[C@H]1O2)NC1CCCC1 | n | n | n | n | n
Cc1ccc(-n2nc3c(c2NC(=O)C2CC2)CS(=O)(=O)C3)cc1C | n | n | n | n | n

Screens deposited in PubChem by Broad Institute.
